≈ marks a conversion by molar mass, not a printed value.
Experiments:
Assay type in all cases: functional
[1] = test system: Staphylococcus aureus; assay: Antimicrobial activity against constitutively erythromycin resistant and methicillin resistant Staphylococcus aureus PU20 expressing c-ermC incubated in CAMHB medium for 20 hrs by two-fold microbroth dilution method; conditions: PU20, 20 h
Summary of the method: (§1)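 Purified fresh Staphylococcus isolate at about 5×10^5 CFU/ml final in CAMHB, 35 °C for 20 h. Each run included ATCC strains and reference antibiotics as QC, plus an antibiotic-free growth control.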

[2] = test system: Streptococcus pyogenes; assay: Ratio of MBC to MIC for inducibly erythromycin resistant Streptococcus pyogenes 01-968 expressing i-ermA
[3] = test system: Streptococcus pneumoniae; assay: Bactericidal activity against erythromycin-susceptible Streptococcus pneumoniae ATCC 49619 assessed as reduction in colony formation incubated in CAMHB medium for 20 to 24 hrs followed by 24 hrs subculturing in the medium without test compound
[4] = test system: Streptococcus pyogenes; assay: Bactericidal activity against inducibly erythromycin resistant Streptococcus pyogenes 01-968 expressing i-ermA assessed as reduction in colony formation incubated in CAMHB medium for 20 to 24 hrs followed by 24 hrs subculturing in the medium without test compound
[5] = test system: Streptococcus pneumoniae; assay: Antimicrobial activity against mef-encoded erythromycin resistant Streptococcus pneumoniae PU09 incubated in CAMHB medium for 20 to 24 hrs by two-fold microbroth dilution method
[6] = test system: Moraxella catarrhalis; assay: Bactericidal activity against erythromycin-susceptible Moraxella catarrhalis 13L332 assessed as reduction in colony formation incubated in CAMHB medium for 20 hrs followed by 24 hrs subculturing in the medium without test compound
[7] = test system: Staphylococcus aureus; assay: Bactericidal activity against inducibly erythromycin-resistant and methicillin resistant Staphylococcus aureus PU32 expressing i-ermA assessed as reduction in colony formation incubated in CAMHB medium for 20 hrs followed by 24 hrs subculturing in the medium without test compound
[8] = test system: Streptococcus pneumoniae; assay: Bactericidal activity against mef-encoded erythromycin resistant Streptococcus pneumoniae PU09 assessed as reduction in colony formation incubated in CAMHB medium for 20 to 24 hrs followed by 24 hrs subculturing in the medium without test compound
[9] = test system: Staphylococcus aureus; assay: Antimicrobial activity against inducibly erythromycin-resistant and methicillin resistant Staphylococcus aureus PU32 expressing i-ermA incubated in CAMHB medium for 20 hrs by two-fold microbroth dilution method; conditions: PU32, 20 h; summary of the method: as §1
[10] = test system: Streptococcus pneumoniae; assay: Antimicrobial activity against erythromycin-susceptible Streptococcus pneumoniae ATCC 49619 incubated in CAMHB medium for 20 to 24 hrs by two-fold microbroth dilution method
[11] = test system: Moraxella catarrhalis; assay: Ratio of MBC to MIC for erythromycin-susceptible Moraxella catarrhalis 13L332
[12] = test system: Moraxella catarrhalis; assay: Antimicrobial activity against erythromycin-susceptible Moraxella catarrhalis 13L332 incubated in CAMHB medium for 20 hrs by two-fold microbroth dilution method; conditions: 13L332, 20 h
Summary of the method: (§2)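 Clinical isolates and ATCC strains, purified by plate activation and used fresh; inoculum about 5×10^5 CFU/ml final. Grown in CAMHB at 35 °C for 20 h.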

[13] = test system: Staphylococcus aureus; assay: Bactericidal activity against constitutively erythromycin resistant and methicillin-resistant Staphylococcus aureus PU20 expressing c-ermC assessed as reduction in colony formation incubated in CAMHB medium for 20 hrs followed by 24 hrs subculturing in the medium without test compound
[14] = test system: Streptococcus pyogenes; assay: Antimicrobial activity against inducibly erythromycin resistant Streptococcus pyogenes 01-968 expressing i-ermA incubated in CAMHB medium for 20 to 24 hrs by two-fold microbroth dilution method
[15] = test system: Streptococcus pneumoniae; assay: Ratio of MBC to MIC for erythromycin-susceptible Streptococcus pneumoniae ATCC 49619
[16] = test system: Streptococcus pneumoniae; assay: Ratio of MBC to MIC for mef-encoded erythromycin resistant Streptococcus pneumoniae PU09
[17] = test system: Staphylococcus aureus; assay: Ratio of MBC to MIC for constitutively erythromycin resistant and methicillin-resistant Staphylococcus aureus PU20 expressing c-ermC
[18] = test system: Haemophilus influenzae; assay: Ratio of MBC to MIC for azithromycin-susceptible Haemophilus influenzae ATCC 49247
[19] = test system: Haemophilus influenzae; assay: Antimicrobial activity against azithromycin-susceptible Haemophilus influenzae ATCC 49247 incubated in HTM broth medium for 20 to 24 hrs by two-fold microbroth dilution method
[20] = test system: Haemophilus influenzae; assay: Bactericidal activity against azithromycin-susceptible Haemophilus influenzae ATCC 49247 assessed as reduction in colony formation incubated in HTM broth medium for 20 to 24 hrs followed by 24 hrs subculturing in the medium without test compound
[21] = test system: Staphylococcus aureus; assay: Ratio of MBC to MIC for inducibly erythromycin-resistant and methicillin resistant Staphylococcus aureus PU32 expressing i-ermA
[22] = test system: Staphylococcus aureus; assay: Antimicrobial activity against constitutively erythromycin resistant Staphylococcus aureus PU20 expressing c-ermC incubated in CAMHB medium for 20 hrs by two-fold microbroth dilution method; conditions: PU20, 20 h
Summary of the method: (§3)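 Purified fresh Staphylococcus isolate at about 5×10^5 CFU/ml final in CAMHB, 35 °C for 20 h. […] Each run included ATCC strains and reference antibiotics as QC, plus an antibiotic-free growth control.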

[23] = test system: Staphylococcus epidermidis; assay: Antimicrobial activity against Staphylococcus epidermidis E1 incubated in CAMHB medium for 20 hrs by two-fold microbroth dilution method; conditions: E1, 20 h; summary of the method: as §2
[24] = test system: Streptococcus pneumoniae; assay: Antimicrobial activity against constitutively erythromycin resistant Streptococcus pneumoniae PU27 expressing c-erm incubated in CAMHB medium for 20 to 24 hrs by two-fold microbroth dilution method
Summary of the method: (§4)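 Purified fresh Streptococcus isolate at about 5×10^5 CFU/ml final in CAMHB with 5% horse serum, 35 °C for 20–24 h. […] Each run included ATCC strains and reference antibiotics as QC, plus an antibiotic-free growth control.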

[25] = test system: Staphylococcus aureus; assay: Antimicrobial activity against inducibly erythromycin-resistant Staphylococcus aureus PU32 expressing i-ermA incubated in CAMHB medium for 20 hrs by two-fold microbroth dilution method; conditions: PU32, 20 h; summary of the method: as §3
[26] = test system: Staphylococcus aureus; assay: Antimicrobial activity against erythromycin-susceptible Staphylococcus aureus ATCC 29213 incubated in CAMHB medium for 20 hrs by two-fold microbroth dilution method; conditions: ATCC 29213, 20 h; summary of the method: as §2
[27] = test system: Streptococcus pyogenes; assay: Antimicrobial activity against erythromycin-susceptible Streptococcus pyogenes A3 incubated in CAMHB medium for 20 to 24 hrs by two-fold microbroth dilution method
[28] = test system: Streptococcus pyogenes; assay: Antimicrobial activity against constitutively erythromycin resistant Streptococcus pyogenes A2 expressing c-erm incubated in CAMHB medium for 20 to 24 hrs by two-fold microbroth dilution method; summary of the method: as §4
[29] = test system: Staphylococcus aureus; assay: Antimicrobial activity against inducibly erythromycin resistant Staphylococcus aureus PU64 expressing i-ermA incubated in CAMHB medium for 20 hrs by two-fold microbroth dilution method; conditions: PU64, 20 h; summary of the method: as §3

SMILES | MIC [1] | Ratio [2] | MBC [3] | MBC [4] | MIC [5] | MBC [6] | MBC [7] | MBC [8] | MIC [9] | MIC [10] | Ratio [11] | MIC [12] | MBC [13] | MIC [14] | Ratio [15] | Ratio [16] | Ratio [18] | MIC [19] | MBC [20] | Ratio [21] | further results
CC[C@H]1OC(=O)[C@H](C)[C@@H](OCC#Cc2ccc(NC(=O)c3ccccn3)nc2)[C@H](C)[C@@H](O[C@@H]2O[C@H](C)C[C@H](N(C)C)[C@H]2O)[C@](C)(OC)C[C@@H](C)/C(=N\OC)[C@H](C)[C@H]2OC(=O)O[C@@]21C | 128 µg/mL (≈ 145 µM) | 1 | 16 µg/mL (≈ 18.2 µM) | 16 µg/mL (≈ 18.2 µM) | 4 µg/mL (≈ 4.55 µM) | 8 µg/mL (≈ 9.09 µM) | > 256 µg/mL | 16 µg/mL (≈ 18.2 µM) | > 256 µg/mL | 4 µg/mL (≈ 4.55 µM) | 1 | 8 µg/mL (≈ 9.09 µM) | > 256 µg/mL | 16 µg/mL (≈ 18.2 µM) | 4 |  |  |  |  |  | 
CC[C@H]1OC(=O)[C@H](C)[C@@H](OCC#Cc2cncc(NC(=O)c3ccccn3)c2)[C@H](C)[C@@H](O[C@@H]2O[C@H](C)C[C@H](N(C)C)[C@H]2O)[C@](C)(OC)C[C@@H](C)/C(=N\OC)[C@H](C)[C@H]2OC(=O)O[C@@]21C | 256 µg/mL (≈ 291 µM) | 2 | 16 µg/mL (≈ 18.2 µM) | 32 µg/mL (≈ 36.4 µM) | 4 µg/mL (≈ 4.55 µM) | 16 µg/mL (≈ 18.2 µM) | > 256 µg/mL | 16 µg/mL (≈ 18.2 µM) | > 256 µg/mL | 4 µg/mL (≈ 4.55 µM) | 2 | 8 µg/mL (≈ 9.09 µM) | > 256 µg/mL | 16 µg/mL (≈ 18.2 µM) | 4 |  |  |  |  |  | 
CC[C@H]1OC(=O)[C@H](C)[C@@H](OC(=O)CCNCCCCc2cccnc2)[C@H](C)[C@@H](O[C@@H]2O[C@H](C)C[C@H](N(C)C)[C@H]2O)[C@](C)(OC)C[C@@H](C)/C(=N\OC)[C@H](C)[C@H]2OC(=O)O[C@@]21C | 256 µg/mL (≈ 302 µM) | 2 | 4 µg/mL (≈ 4.71 µM) | 128 µg/mL (≈ 151 µM) | 2 µg/mL (≈ 2.36 µM) |  | > 256 µg/mL | 4 µg/mL (≈ 4.71 µM) | 128 µg/mL (≈ 151 µM) | 1 µg/mL (≈ 1.18 µM) |  |  | 256 µg/mL (≈ 302 µM) | 64 µg/mL (≈ 75.4 µM) | 4 | 2 | 2 | 128 µg/mL (≈ 151 µM) | 256 µg/mL (≈ 302 µM) |  | Ratio [17]: 1
CC[C@H]1OC(=O)[C@H](C)[C@@H](OC(=O)CCNCCCc2ccc(-n3ccnc3)cc2)[C@H](C)[C@@H](O[C@@H]2O[C@H](C)C[C@H](N(C)C)[C@H]2O)[C@](C)(OC)C[C@@H](C)/C(=N\OC)[C@H](C)[C@H]2OC(=O)O[C@@]21C | 64 µg/mL (≈ 71.1 µM) | 2 | 4 µg/mL (≈ 4.44 µM) | 32 µg/mL (≈ 35.6 µM) | 4 µg/mL (≈ 4.44 µM) |  | 128 µg/mL (≈ 142 µM) | 8 µg/mL (≈ 8.89 µM) | 64 µg/mL (≈ 71.1 µM) | 2 µg/mL (≈ 2.22 µM) |  |  | > 256 µg/mL | 16 µg/mL (≈ 17.8 µM) | 2 |  | 1 | 256 µg/mL (≈ 284 µM) | 256 µg/mL (≈ 284 µM) | 2 | Ratio [17]: >4
CC[C@H]1OC(=O)[C@H](C)[C@@H](O[C@H]2C[C@@](C)(OC)[C@@H](O)[C@H](C)O2)[C@H](C)[C@@H](O[C@@H]2O[C@H](C)C[C@H](N(C)C)[C@H]2O)[C@](C)(OC)C[C@@H](C)C(=O)[C@H](C)[C@@H](O)[C@]1(C)O [CLARITHROMYCIN] | > 256 µg/mL | >8 | 0.125 to 0.25 µg/mL (≈ 0.167 to 0.334 µM) | 8 to 64 µg/mL (≈ 10.7 to 85.6 µM) | 4 µg/mL (≈ 5.35 µM) | 0.125 µg/mL (≈ 0.167 µM) | > 256 µg/mL | 8 to 32 µg/mL (≈ 10.7 to 42.8 µM) | 32 µg/mL (≈ 42.8 µM) | 0.06 to 0.064 µg/mL (≈ 0.0802 to 0.0856 µM) | 4 | 0.031 µg/mL (≈ 0.0414 µM) | > 256 µg/mL | 1 to 8 µg/mL (≈ 1.34 to 10.7 µM) | 2 - 4 | 2 - 8 | 2 | 4 µg/mL (≈ 5.35 µM) | 8 µg/mL (≈ 10.7 µM) | >8 | MIC [22]: > 256 µg/mL; MIC [23]: > 256 µg/mL; MIC [24]: 4 µg/mL (≈ 5.35 µM); MIC [25]: > 256 µg/mL; MIC [26]: 0.25 µg/mL (≈ 0.334 µM); MIC [27]: ≤ 0.032 µg/mL; MIC [28]: 128 µg/mL (≈ 171 µM); MIC [29]: > 256 µg/mL
CC[C@H]1OC(=O)[C@H](C)[C@@H](OC(=O)CCNCC#Cc2cccnc2)[C@H](C)[C@@H](O[C@@H]2O[C@H](C)C[C@H](N(C)C)[C@H]2O)[C@](C)(OC)C[C@@H](C)/C(=N\OC)[C@H](C)[C@H]2OC(=O)O[C@@]21C | 256 µg/mL (≈ 308 µM) | >8 | 4 µg/mL (≈ 4.81 µM) | > 64 µg/mL | 8 µg/mL (≈ 9.63 µM) |  | > 256 µg/mL | 16 µg/mL (≈ 19.3 µM) | 64 µg/mL (≈ 77 µM) | 1 µg/mL (≈ 1.2 µM) |  |  | > 256 µg/mL | 8 µg/mL (≈ 9.63 µM) | 4 | 2 | 1 | 256 µg/mL (≈ 308 µM) | 256 µg/mL (≈ 308 µM) | >4 | 
CC[C@H]1OC(=O)[C@H](C)[C@@H](OC(=O)CCNCCCc2cccnc2)[C@H](C)[C@@H](O[C@@H]2O[C@H](C)C[C@H](N(C)C)[C@H]2O)[C@](C)(OC)C[C@@H](C)/C(=N\OC)[C@H](C)[C@H]2OC(=O)O[C@@]21C | 256 µg/mL (≈ 307 µM) | >8 | 8 µg/mL (≈ 9.58 µM) | > 4 µg/mL | 2 µg/mL (≈ 2.4 µM) |  | > 256 µg/mL | 4 µg/mL (≈ 4.79 µM) | 32 µg/mL (≈ 38.3 µM) | 1 µg/mL (≈ 1.2 µM) |  |  | > 256 µg/mL | 0.5 µg/mL (≈ 0.599 µM) | 8 | 2 | 1 | 256 µg/mL (≈ 307 µM) | 256 µg/mL (≈ 307 µM) | >8 | 
